# Calls of active or inactive are those of the source. The rule behind the calls is not given here.
# Experiments:
# Format in all cases: functional, organism-based
# Staphylococcus aureus [1] = experiment: Induction of VraSR-dependent tcaA gene expression in Staphylococcus aureus N315 at 10 ug/mL after 30 mins by Northern blot analysis
# Procedure, shortened: (§1)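 Total RNA, 10 µg per sample, was separated on a 1.5% agarose–20 mM guanidine thiocyanate gel in 1x TBE, then Northern blotted.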
# Staphylococcus aureus [2] = experiment: Induction of VraSR-dependent tcaA gene expression in Staphylococcus aureus N315 at 16 ug/mL after 30 mins by Northern blot analysis; procedure, shortened: as §1
# Staphylococcus aureus [3] = experiment: Induction of VraSR-dependent tcaA gene expression in Staphylococcus aureus KVR expressing N315 delta-vraSr mutant at 2 ug/mL after 30 mins by Northern blot analysis; procedure, shortened: as §1
# Staphylococcus aureus [4] = experiment: Induction of VraSR-dependent tcaA gene expression in Staphylococcus aureus KVR expressing N315 delta-vraSr mutant at 10 ug/mL after 30 mins by Northern blot analysis; procedure, shortened: as §1
SMILES,Activity (Staphylococcus aureus [1]),Activity (Staphylococcus aureus [2]),Activity (Staphylococcus aureus [3]),Activity (Staphylococcus aureus [4])
Cc1onc(-c2ccccc2)c1C(=O)N[C@@H]1C(=O)N2[C@@H]1SC(C)(C)[C@@H]2C(=O)O,Active,Active,inactive,inactive
CN[C@H](CC(C)C)C(=O)N[C@H]1C(=O)N[C@@H](CC(N)=O)C(=O)N[C@H]2C(=O)N[C@H]3C(=O)N[C@H](C(=O)N[C@H](C(=O)O)c4cc(O)cc(O)c4-c4cc3ccc4O)[C@H](O)c3ccc(c(Cl)c3)Oc3cc2cc(c3O[C@@H]2O[C@H](CO)[C@@H](O)[C@H](O)[C@H]2O[C@H]2C[C@](C)(N)[C@H](O)[C@H](C)O2)Oc2ccc(cc2Cl)[C@H]1O,Active,Active,inactive,inactive

# Source: ChEMBL document CHEMBL1137645, “Functional characterization of TcaA: minimal requirement for teicoplanin susceptibility and role in Caenorhabditis elegans virulence” (2007)
